Compounds with a hit are over-represented: about 3.1% of the library has one in this group of screens.
Yeast growth inh: reduces growth of yeast BB579 in restrictive medium | S. cerevisiae BB579 growth, OD615, 48 h | inhibition, % at 10 µM | actives 0.51% (n = 140,000) | AID 804;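 active = inhibition above a set limit, 3 SD over the mean compound inhibition, cut at about 44% in these data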
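test system = yeast BB579 (DeaD) | buffer or medium = restrictive CSMM-D medium | doses = single compound dose of 10 µM, 0.25% DMSO final | times = 4 h preincubation and 48 h exposure at 30 °C | technique = culture absorbance at 615 nm | benchmarks = amphotericin B 10 µg/mL, positive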
Ins promoter up: MIN6 insulin promoter up-regulation; MIN6 insulin promoter-GFP reporter, high-content imaging; active compounds read high; z-score at 5 µM; actives 0.3% (n = 190,000);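 active = z-score above 3 at 5 µM with at least 500 cells counted in the well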
Insulin prom inh: TRM-6 insulin promoter activity inhibition; AID 1273; inhibition, % at 2 µM; TRM-6 cells, insulin promoter-eGFP reporter, imaging; reporter expression induced with tamoxifen; actives 0.9% (n = 130,000);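 active = inhibition above the mean plus 3 SD, with well images judged a real hit on visual review, cut at about 60% in these data, passing the limit was not always enough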
Yeast lifespan up: yeast lifespan extension; S. cerevisiae growth with nicotinamide, OD615; deaD strain in restrictive glucose medium; inhibition of the nicotinamide effect, % at 10 µM; actives 0.68% (n = 130,000);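 active = inhibition above a set limit, placed 3 SD over the median of all compounds, cut at about 26% in these data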;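 note: 0% = nicotinamide-treated wells and 100% = cells grown without nicotinamide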
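System: DeaD-strain S. cerevisiae / Buffer or medium: CSMM-D, restrictive glucose (dextrose) synthetic minimal medium / Probe or stimulus: nicotinamide, 1.5 mM, co-present with compound / Compound: one concentration, 10 µM, DMSO 0.25% / Incubation: 48 h compound exposure at 30 °C, humidified / Technique: optical density (absorbance) at 615 nm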
RAM inhibit: yeast RAM network inhibition. AID 868. actives 1.8% (n = 190,000). inhibition, % at 50 µM. S. cerevisiae dse1pr::URA3 reporter, 5-FOA growth OD615, 2 d; analog-sensitive cbk1-as2 kinase mutant strain;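 active = inhibition above a set limit, 3 SD over mean compound inhibition, cut at about 8.4% in these data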;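 note: 0% = DMSO-only wells with no growth and 100% = 10 µM 1-NA-PP1 full growth; inhibition rescues growth on 5-FOA so higher OD means more RAM inhibition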
RAM efflux-def: RAM network inhibitors in efflux-deficient yeast | shares compounds with RAM inhibit | S. cerevisiae efflux-deficient reporter strain, 5-FOA growth OD615, 2 days | max inhibition, % | 1,200 tested, under 10 active | AID 1305; call rule not given here;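 note: plate controls were vehicle for no effect and reference inhibitor for full effect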
* hit, by the source's call; . = not tested or not shown.

SMILES	Yeast growth inh	Ins promoter up	Insulin prom inh	Yeast lifespan up	RAM inhibit	RAM efflux-def
CC1=C(C(=O)OCc2ccccc2)C(c2ccc([N+](=O)[O-])cc2)NC(=O)N1CCCCCC(=O)O (configuration not stated)	-33.5	-0.04	20.0	10.4	13.7*	5.1
CCc1ccc(/C(C)=N\Nc2ccc([N+](=O)[O-])cc2)cc1	-36.2	1.89	-63.3	-4.1	5.4	.
CCOC(=O)Cn1nc(C(F)F)c(Br)c1C	.	-0.86	53.3	.	0.6	.
Cc1nn(CCc2nn[nH]n2)c2nc(-c3ccc(C4CCCCC4)cc3)cc(C(F)(F)F)c12	.	1.81	.	.	15.0*	8.0
CC(C)c1ccc(CNc2cc(N3CCCC3)ccc2[N+](=O)[O-])cc1	-29.7	-0.6	-3.2	-1.4	18.9*	4.7
Cc1ccc(CSc2nnc(-c3ccc4c(c3)OCO4)o2)cc1	-27.5	-0.13	-32.1	-4.8	14.9*	1.8
CC(C)CCC(C)N=Cc1c(O)n(Cc2ccccc2)c(=O)c2ccccc12 (configuration not stated)	-83.4	-0.02	46.4	17.2	17.0*	5.9
Cc1ccc(C(=O)CSc2nsc(C)c2C#N)cc1	-42.0	-0.26	0.0	-8.5	1.3	.
c1ccc(-c2nc(CSc3nnnn3-c3ccccc3)cs2)cc1	-32.5	0.03	.	-11.1	6.6	1.7
CCOC(=O)c1cnn(-c2ccccc2)c1-n1cccc1C(=O)C(=O)Nc1ccccc1C(F)(F)F	-27.9	-0.11	21.2	-3.7	14.4*	2.9
CCOc1cc(C2NN=C(c3ccccc3)S2)ccc1OCc1ccc(F)cc1 (configuration not stated)	-31.9	-0.08	18.9	-3.8	11.9*	3.3
Cc1cc(=O)c2cc3nc(-c4cccnc4)oc3c(Br)c2o1	.	0.05	.	.	.	.
Cc1nonc1C1CCCN1C(=O)c1cc(COc2ccc(F)cc2Cl)on1 (configuration not stated)	.	.	-5.0	.	6.4	.
CCOC(=O)c1cnc(SC)nc1Oc1cccc(NC(=O)c2ccc(C)cc2)c1	-51.6	-0.68	18.2	4.7	18.3*	4.8
N#CC(C#N)=C(Nc1ccc(F)cc1)SCc1cccc(Br)c1	-72.6	-0.21	-12.5	5.5	13.8*	2.7
O=C(/C=C/c1ccc(-c2ccccc2[N+](=O)[O-])o1)c1ccc(Br)cc1	-20.2	0.07	4.3	-2.0	11.9*	2.5
CN(Cc1cc(-c2ccccc2)on1)C(=O)c1cc(COc2c(F)cccc2F)on1	.	1.27	.	.	21.1*	1.8
N#Cc1c(N)n(CCOC(=O)c2cccc([N+](=O)[O-])c2)c2nc3ccccc3nc12	-40.4	-0.54	2.3	-0.2	12.3*	5.7
O=C(CC(=O)c1ccccc1)Nc1cccnc1Cl	-19.4	-0.51	10.0	-3.6	0.9	.
O=C(NCCc1ccccc1)c1c(O)c2cccc3c2n(c1=O)CC3	-62.4	-0.52	0.0	3.3	21.8*	1.8
Cn1cnnc1SCC(=O)Nc1nc(-c2ccc(F)cc2)cs1	.	0.78	27.3	.	0.7	.
O=C1CSCC(=O)N1c1ncc(C(F)(F)F)cc1Cl	.	0.19	.	.	.	.
CSc1ccc(CNc2ccc(C)cc2)cc1	-58.5	0.13	.	-5.6	1.5	.
Cc1cc(C=C2C(=O)c3ccccc3C2=O)c(C)n1-c1ccc(C(=O)O)cc1	.	-0.28	.	.	4.8	.
CN(C[C@H](Cc1ccccc1)N(C[C@H](Cc1cccc2ccccc12)N(CCc1ccccc1)N=O)N=O)N=O	.	-1.18	.	.	.	.
SMILES	Yeast growth inh	Ins promoter up	Insulin prom inh	Yeast lifespan up	RAM inhibit	RAM efflux-def
O=C(CCNC(=O)c1ccccc1Cl)Nc1cc(C(F)(F)F)ccc1Cl	-20.4	-0.31	-13.3	-3.9	1.2	.
CCC1CCCCN1C(=O)CSc1nnc(-c2ccc(Cl)cc2)o1 (configuration not stated)	17.7	-0.09	.	4.0	4.8	.
COc1ccc(C(=O)SC2=NCCS2)cc1	-39.0	.	60.0	.	-0.8	.
Cc1cnc(NC(=O)c2c(O)c3cccc4c3n(c2=O)CCC4)s1	-13.9	-0.11	.	9.8	0.5	.
CC(C)CCOc1ncnc2c1sc1nc3c(cc12)CSC(C)(C)C3	-3.8	.	6.2	.	13.1*	3.0
CN1C(=O)/C(=C/c2ccccc2OCc2cccc(F)c2)NC1=S	-81.2	1.27	29.6	-9.8	11.4*	2.2
CCCCCCCCC(=O)NNC(=O)c1c(O)c2ccccc2n(CC)c1=O	.	-0.27	.	.	12.7*	1.2
Cc1ccc(C)c(C(=O)COC(=O)CCCC(=O)Nc2cc(C(F)(F)F)ccc2Cl)c1	-13.3	-0.35	.	1.1	17.7*	1.9
S=C(NCc1ccc(Cl)cc1)NN1CCOCC1	.	-0.13	.	.	0.3	.
Cc1cc(F)ccc1NCC(=O)Nc1ccccc1Br	-0.3	0.38	.	-6.4	-1.8	.
COc1ccc(N=Cc2nc(-c3ccco3)oc2O)cc1	-34.9	.	-32.8	.	5.8	.
O=C(NCCn1cc(SCc2ccc(F)cc2)c2ccccc21)c1ccccc1F	-31.8	0.61	-9.5	6.7	13.3*	4.1
COc1ccc(/C=C2\SC(=O)N(CCC(=O)Nc3ccccc3)C2=O)cc1OC	-38.9	-0.6	3.6	-2.5	13.0*	1.9
COc1cc(CC(NC(C)=O)C(=O)NC2CCN(c3c(Cc4ccccc4)c(C)nc4ncnn34)CC2)cc(OC)c1 (configuration not stated)	-31.6	-0.06	16.7	10.2	14.0*	3.1
CCCn1c(SCC(=O)NCc2ccc(F)cc2)n[nH]c1=O	.	-1.06	-31.6	.	-0.2	.
N/C(=N\OC(=O)c1ccc(Br)o1)c1ccccn1	.	2.36	.	.	0.8	.
Cc1[nH]n(-c2ncc(-c3ccccc3)s2)c(=O)c1C(c1ccc(Cl)cc1)C(C#N)C#N (configuration not stated)	-0.2	-0.28	.	35.1*	12.4*	5.2
OC(COCC(F)(F)C(F)(F)C(F)(F)C(F)F)Cn1c2ccc(Cl)cc2c2cc(Cl)ccc21 (configuration not stated)	-32.7	-0.32	.	-0.6	17.9*	2.4
CC(C)C(O)(C#CCN1CCCCCC1)c1ccccc1 (configuration not stated)	.	-1	21.4	.	2.1	.
CCOC(=O)c1c(NC(=O)C2C3CCC(O3)C2C(=O)O)sc2c1CCC(CC)C2 (configuration not stated)	.	-0.09	50.0	.	-0.1	.
N#Cc1ccsc1NC(=O)COC(=O)CCCSc1nc2ccccc2s1	-53.0	-0.46	.	-12.9	14.6*	3.0
O=C(c1cc(-c2ccco2)nc2ccccc12)N1CCN(c2ccc(F)cc2)CC1	-1.8	0.81	24.1	-0.2	0.1	.
CC(=O)Nc1ccc(S(=O)(=O)C(C#N)c2nc3ccccc3nc2NCCN2CCOCC2)cc1 (configuration not stated)	.	-0.43	16.7	.	2.5	.
CCC/C=C(\CCC)C(NS(=O)(=O)c1cccc2cccnc12)c1ccc(C(=O)OC)cc1 (configuration not stated)	-19.7	0.21	-40.0	7.3	12.6*	4.1
COc1ccc(CCn2c(C)cc(C(=O)CCl)c2C)cc1OC	.	0.12	30.0	.	2.5	.
O=C(NCc1ccco1)c1cc([N+](=O)[O-])ccc1Cl	.	-0.02	.	.	2.6	.

Screening data deposited in PubChem by several laboratories.
